Source: ChEMBL document CHEMBL1914335, “Identification of a potent and selective σ₁ receptor agonist potentiating NGF-induced neurite outgrowth in PC12 cells” (Bioorg Med Chem, 2011)
Activity calls are given as the source filed them. No cut-off for these calls is given here.

What was measured:
[1] = biological target: Sigma non-opioid intracellular receptor 1 (Cavia porcellus, UniProt Q60492); test: Displacement of [3H]-(+)-pentazocine from sigma1 receptor in guinea pig brain membrane after 150 mins by liquid scintillation counting; format: cell membranes
Sequence of Sigma non-opioid intracellular receptor 1 (Q60492 whole entry): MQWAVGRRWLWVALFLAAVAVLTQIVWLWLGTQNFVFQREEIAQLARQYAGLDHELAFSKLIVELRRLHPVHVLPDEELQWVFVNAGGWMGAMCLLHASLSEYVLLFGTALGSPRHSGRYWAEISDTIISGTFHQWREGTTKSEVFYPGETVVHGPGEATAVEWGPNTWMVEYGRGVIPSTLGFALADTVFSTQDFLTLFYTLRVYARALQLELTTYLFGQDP
Outline: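 Membranes (500 µg protein) incubated with 3 nM [3H]-(+)-pentazocine and nine test concentrations in 50 mM Tris-HCl pH 7.4, 150 min at 37 °C. Nonspecific binding defined by 10 µM haloperidol. Samples filtered on PEI-presoaked GF/B filters and counted by liquid scintillation; Ki calculated from these curves.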

Sus scrofa = species on record: Sus scrofa; test: Displacement of [3H]-(+)-MK-801 from NMDA receptor PCP binding site in pig brain cortex assessed as residual binding at 10 uM after 150 mins by scintillation counting
Outline: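 Pig brain cortex membranes (about 100 µg protein) incubated with 2 nM [3H]-(+)-MK-801 in 5 mM Tris-acetate/1 mM EDTA pH 7.5, 150 min at rt. Nonspecific binding with 10 µM (+)-MK-801. Filtration, then solid scintillator counting. Residual binding measured at 10 µM test compound.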

Cavia porcellus = species on record: Cavia porcellus; test: Selectivity ratio of Ki for sigma2 receptor in guinea pig brain membrane to Ki for sigma1 receptor in guinea pig brain membrane; format: cell membranes
Outline: (§1)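 For σ2, membranes (360 µg protein) incubated at rt for 120 min with 3 nM [3H]DTG plus 0.4 µM (+)-SKF10,047, with nine test concentrations in 50 mM Tris-HCl pH 8.0; nonspecific binding with 5 µM DTG. For σ1, 3 nM [3H]-(+)-pentazocine, 150 min at 37 °C, pH 7.4, haloperidol 10 µM. Both read by filtration and scintillation counting; Ki values derived.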

[2] = biological target: Kappa-type opioid receptor (Cavia porcellus, UniProt P41144); test: Displacement of [3H]-U69593 from kappa opioid receptor in guinea pig brain membrane after 150 mins by liquid scintillation counting; format: cell membranes
Sequence of Kappa-type opioid receptor (P41144 whole entry): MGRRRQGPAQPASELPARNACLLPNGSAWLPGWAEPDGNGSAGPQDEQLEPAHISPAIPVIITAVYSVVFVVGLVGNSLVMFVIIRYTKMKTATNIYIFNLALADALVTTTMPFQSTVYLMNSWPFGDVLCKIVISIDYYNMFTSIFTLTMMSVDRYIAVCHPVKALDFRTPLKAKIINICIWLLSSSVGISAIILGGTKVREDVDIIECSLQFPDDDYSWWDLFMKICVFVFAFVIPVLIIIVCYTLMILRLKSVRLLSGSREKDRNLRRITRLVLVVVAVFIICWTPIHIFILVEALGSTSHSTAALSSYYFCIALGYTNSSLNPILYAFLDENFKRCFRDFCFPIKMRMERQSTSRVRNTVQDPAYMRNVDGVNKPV
Outline: (§2)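 Guinea pig brain membranes (about 75 µg protein) incubated with 1 nM [3H]-U69,593 in 50 mM Tris, 8 mM MgCl2, pH 7.4, 150 min at 37 °C. Nonspecific binding with 10 µM unlabeled U69,593. Filtration, then solid scintillator counting in triplicate. Residual binding taken at 1 µM; otherwise IC50 from ≥6 concentrations, Ki by Cheng-Prusoff (Kd 0.69 nM).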

[3] = Displacement of [3H]-DTG from sigma2 receptor in guinea pig brain membrane after 120 mins by liquid scintillation counting; format: cell membranes, Cavia porcellus; outline: as §1
Mu-type opioid receptor = Mu-type opioid receptor (Cavia porcellus, UniProt P97266); test: Displacement of [3H]-DAMGO from mu opioid receptor in guinea pig brain membrane after 150 mins by liquid scintillation counting; format: cell membranes
Sequence of Mu-type opioid receptor (P97266 whole entry): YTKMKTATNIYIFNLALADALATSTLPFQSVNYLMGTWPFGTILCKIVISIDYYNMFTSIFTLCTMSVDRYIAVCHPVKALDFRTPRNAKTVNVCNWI
Outline: as §2, with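 “[3H]-DAMGO” for “[3H]-U69,593”, “MgCl2, 400 µM PMSF,” for “MgCl2,”, “naloxone.” for “unlabeled U69,593.”, “µM test compound;” for “µM;”, “0.57” for “0.69”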

[4] = biological target: Kappa-type opioid receptor (Cavia porcellus) (UniProt P41144); test: Displacement of [3H]-U69593 from kappa opioid receptor in guinea pig brain membrane assessed as residual binding at 1 uM after 150 mins by liquid scintillation counting; format: cell membranes; outline: as §2
Sequence of Kappa-type opioid receptor (Cavia porcellus) (P41144 whole entry): as the sequence (P41144 whole entry) above

[5] = biological target: Mu-type opioid receptor (Cavia porcellus) (UniProt P97266); test: Displacement of [3H]-DAMGO from mu opioid receptor in guinea pig brain membrane assessed as residual binding at 1 uM after 150 mins by liquid scintillation counting; format: cell membranes
Sequence of Mu-type opioid receptor (Cavia porcellus) (P97266 whole entry): as the sequence (P97266 whole entry) above
Outline: as §2, with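 “[3H]-DAMGO” for “[3H]-U69,593”, “MgCl2, 400 µM PMSF,” for “MgCl2,”, “naloxone.” for “unlabeled U69,593.”, “µM test compound;” for “µM;”, “0.57” for “0.69”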

[6] = biological target: Sigma non-opioid intracellular receptor 1 (Rattus norvegicus) (UniProt Q9R0C9); test: Agonist activity at sigma1 receptor in rat PC12 cells assessed as cells with increase in NGF-induced neurite outgrowth at 2.5 uM after 5 days by phase contrast microscopy; format: functional, cell-based; conditions: PC-12
Sequence of Sigma non-opioid intracellular receptor 1 (Rattus norvegicus) (Q9R0C9 whole entry): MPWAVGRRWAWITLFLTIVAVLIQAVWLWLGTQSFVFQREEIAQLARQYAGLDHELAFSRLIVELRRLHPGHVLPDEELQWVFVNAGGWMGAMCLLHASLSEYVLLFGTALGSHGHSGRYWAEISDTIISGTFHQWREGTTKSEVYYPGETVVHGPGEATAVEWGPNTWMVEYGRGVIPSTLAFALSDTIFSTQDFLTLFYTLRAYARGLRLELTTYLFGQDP
Outline: (§3)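 PC12 cells grown at 37 °C, 5% CO2 in RPMI with 5% FBS and 10% horse serum. Replated at 0.25 × 10^4 cells/cm2 on poly-D-lysine glass coverslips. After 24 h, switched to 0.5% HS medium with NGF 2.5 ng/mL ± drug, BD-1063 at 5 µM final where used. After 5 days, fixed in 4% PFA. Cells with ≥1 neurite at least one cell-body diameter long were scored blind by two examiners; ≥3 independent experiments.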

[7] = biological target: Sigma non-opioid intracellular receptor 1 (Rattus norvegicus) (UniProt Q9R0C9); test: Agonist activity at sigma1 receptor in rat PC12 cells assessed as cells with increase in NGF-induced neurite outgrowth at 0.01 uM after 5 days by phase contrast microscopy; format: functional, cell-based; conditions: PC-12; outline: as §3
[8] = biological target: Sigma non-opioid intracellular receptor 1 (Rattus norvegicus) (UniProt Q9R0C9); test: Agonist activity at sigma1 receptor in rat PC12 cells assessed as increase of NGF-induced neurite length at 2.5 uM after 5 days by phase contrast microscopy; format: functional, cell-based; conditions: PC-12
Outline: (§4)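 Culture conditions match the neurite-outgrowth note: PC12 cells on poly-D-lysine coverslips with NGF 2.5 ng/mL ± drug for 5 days, BD-1063 at 5 µM final where used. Cells were then fixed in 4% PFA and imaged by phase contrast, six fields per coverslip. Neurite length was traced from cell body to tip, measured blind by two examiners; ≥3 independent experiments; mean ± SEM.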

[9] = biological target: Sigma non-opioid intracellular receptor 1 (Rattus norvegicus) (UniProt Q9R0C9); test: Agonist activity at sigma1 receptor in rat PC12 cells assessed as cells with increase in NGF-induced neurite outgrowth at 0.05 uM after 5 days by phase contrast microscopy; format: functional, cell-based; conditions: PC-12; outline: as §3
[10] = biological target: Sigma non-opioid intracellular receptor 1 (Rattus norvegicus) (UniProt Q9R0C9); test: Agonist activity at sigma1 receptor in rat PC12 cells assessed as increase of NGF-induced neurite elongation at 0.25 uM after 5 days by phase contrast microscopy; format: functional, cell-based; conditions: PC-12; outline: as §4
[11] = biological target: Sigma non-opioid intracellular receptor 1 (Rattus norvegicus) (UniProt Q9R0C9); test: Agonist activity at sigma1 receptor in rat PC12 cells assessed as cells with increase in NGF-induced neurite outgrowth at 0.05 to 2.5 uM after 5 days by phase contrast microscopy; conditions: PC-12
[12] = biological target: Sigma non-opioid intracellular receptor 1 (Rattus norvegicus) (UniProt Q9R0C9); test: Agonist activity at sigma1 receptor in rat PC12 cells assessed as increase of NGF-induced neurite elongation at 0.05 uM after 5 days by phase contrast microscopy; format: functional, cell-based; conditions: PC-12; outline: as §4
[13] = biological target: Sigma non-opioid intracellular receptor 1 (Rattus norvegicus) (UniProt Q9R0C9); test: Agonist activity at sigma1 receptor in rat PC12 cells assessed as cells with increase in NGF-induced neurite outgrowth at 0.25 uM after 5 days by phase contrast microscopy; format: functional, cell-based; conditions: PC-12; outline: as §3
HaCaT [14] = test: Cytotoxicity against human HaCaT cells at 1x10'-8 to 1x10'-5 M after 72 hrs by MTT assay; format: cell-based
Outline: (§5)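 HaCaT cells plated at 5000/well. After 24 h, exposed to 1 × 10^-8 to 1 × 10^-5 for 48 or 72 h at 37 °C, 5% CO2, in medium with 5% FBS or serum-free (N = 6 each). Viability was read as optical density in an MTT-based assay.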

HaCaT [15] = test: Cytotoxicity against human HaCaT cells at 1x10'-8 to 1x10'-5 M after 48 hrs by MTT assay; format: cell-based; outline: as §5
[16] = biological target: Sigma non-opioid intracellular receptor 1 (Rattus norvegicus) (UniProt Q9R0C9); test: Agonist activity at sigma1 receptor in rat PC12 cells assessed as cells with increase in NGF-induced neurite outgrowth at 0.25 uM after 5 days by phase contrast microscopy in presence of 5 uM sigma1 receptor antagonist BD-1063; format: functional, cell-based; conditions: PC-12; outline: as §3
[17] = biological target: Sigma non-opioid intracellular receptor 1 (Rattus norvegicus) (UniProt Q9R0C9); test: Agonist activity at sigma1 receptor in rat PC12 cells assessed as decrease in NGF-induced neurite elongation at 0.25 uM after 5 days by phase contrast microscopy in presence of 5 uM sigma1 receptor antagonist BD-1064 relative to compound alone; format: functional, cell-based; set-up: scale not given: the % may be the effect or the level left; conditions: PC-12, in the assay text read “BD-1063” for “BD-1064”; outline: as §4
PC-12 = test: Cytotoxicity against rat PC12 cells; format: cell-based

| SMILES | Ki [1] [nM] | Activity (Sus scrofa) [%] | Ratio Ki (Cavia porcellus) | Ki [3] [nM] | Activity [4] [%] | Activity [5] [%] | also measured |
| --- | --- | --- | --- | --- | --- | --- | --- |
| C/C(=C\CN(C)Cc1ccccc1)c1ccccc1 | 92 | 67 | 0.7 | 61 | – | – | Ki [2]: 438 nM; Ki (Mu-type opioid receptor): 119 nM |
| C/C(=C\CN1CCC(Cc2ccccc2)CC1)c1ccc2ccccc2c1 | 23 | 17 | 0.7 | 16 | 10 | 38 | – |
| O=C(OCCN1CCOCC1)C1(c2ccccc2)CCCCC1 | – | – | – | – | – | – | Activity [6]: inactive; Activity [7]: inactive; Activity [8]: inactive |
| C/C(=C\CN(C)C)c1ccccc1 | > 1000 | 0 | – | > 1000 | 0 | 0 | – |
| COc1ccc(/C(C)=C/CN2CCC(Cc3ccccc3)CC2)cc1 | 4.14 | 0 | 1.7 | 7.1 | – | – | Ki [2]: 157 nM; Ki (Mu-type opioid receptor): 149 nM |
| C/C(=C\CN1CCOCC1)c1ccc(-c2ccccc2)cc1 | 11.6 | 69 | 33.3 | 386 | 10 | 52 | – |
| C/C(=C\CN1CCC(Cc2ccccc2)CC1)c1ccccc1 | 1.07 | 0 | 5.1 | 5.49 | – | – | Ki [2]: 189 nM; Ki (Mu-type opioid receptor): 152 nM |
| C/C(=C\CN1CCOCC1)c1ccc2ccccc2c1 | 9.6 | 31 | 23.9 | 229 | 15 | 44 | – |
| COc1cccc(/C(C)=C/CN2CCCCC2)c1 | 91 | 0 | 3.2 | 294 | 22 | 21 | – |
| COc1ccc(/C(C)=C/CN2CCOCC2)cc1 | > 1000 | 10 | – | > 1000 | 8 | 0 | – |
| COc1cccc(/C(C)=C/CN(C)C)c1 | > 1000 | 60 | – | > 1000 | 5 | 17 | – |
| C/C(=C\CN(C)C)c1ccc(-c2ccccc2)cc1 | – | – | 75.7 | 106 | – | – | – |
| C/C(=C\CN(C)Cc1ccccc1)c1ccc2ccccc2c1 | – | – | 111 | 873 | – | – | – |
| C/C(=C\CN1CCC(Cc2ccccc2)CC1)c1ccc(-c2ccccc2)cc1 | 7.02 | 17 | 2.6 | 18 | 10 | 0 | – |
| C/C(=C\CN1CCCCC1)c1ccccc1 | 459 | 0 | 0.4 | 191 | 0 | 19 | – |
| COc1cccc(/C(C)=C/CN2CCOCC2)c1 | > 1000 | 20 | – | > 1000 | 10 | 46 | – |
| COc1ccc(/C(C)=C/CN(C)Cc2ccccc2)cc1 | 5.25 | 27 | 29.5 | 155 | – | – | Ki [2]: 197 nM; Ki (Mu-type opioid receptor): 92 nM |
| C/C(=C\CN1CCCCC1)c1ccc2ccccc2c1 | 0.97 | 16 | 36.2 | 35.1 | 44 | 23 | – |
| C/C(=C\CN(C)C)c1ccc2ccccc2c1 | – | – | 7.5 | 148 | – | – | – |
| C/C(=C\CN1CCCCC1)c1ccc(-c2ccccc2)cc1 | 0.86 | 32 | 129 | 111 | 6 | 0 | Activity [6]: inactive; Activity [9]: inactive; Activity [10]: inactive; Activity [11]: inactive; Activity [12]: inactive; Activity [13]: inactive; Activity [8]: inactive |
| COc1cccc(/C(C)=C/CN(C)Cc2ccccc2)c1 | 10 | 8 | 16.3 | 163 | – | 49 | Ki [2]: 301 nM |
| C/C(=C\CN(C)Cc1ccccc1)c1ccc(-c2ccccc2)cc1 | – | – | 12 | 75.7 | – | – | – |
| COc1cccc(/C(C)=C/CN2CCC(Cc3ccccc3)CC2)c1 | 7.7 | 36 | 0.8 | 5.8 | – | 36 | Ki [2]: 214 nM |
| COc1ccc(/C(C)=C/CN(C)C)cc1 | 806 | 0 | – | > 1000 | 20 | 10 | – |
| CC(CCN1CCCCC1)c1ccc(-c2ccccc2)cc1.Cl (racemic) | 0.7 | 25 | 147 | 103 | 36 | 0 | Activity (HaCaT [14]): Non-toxic; Activity (HaCaT [15]): Non-toxic; Activity [16]: 18.6%; Activity [10]: 131 µm; Activity [17]: 31%; Activity [7]: 23.4%; Activity (PC-12): Non-toxic |
| COc1ccc(/C(C)=C/CN2CCCCC2)cc1 | 14 | 0 | 10.6 | 149 | 14 | 36 | – |
| C/C(=C\CN1CCOCC1)c1ccccc1 | > 1000 | 19 | – | > 1000 | 3 | 12 | – |
